In general, GI50 refers to the concentration giving 50% growth inhibition. Low values mean more potent growth inhibition, high ones less potent growth inhibition.

Each structure is given as a SMILES string. Active and inactive are the calls of the source. The calls are words filed in the database; no cut-off is given here.

We go through five molecules from ChEMBL document CHEMBL1764968, “Structural simplification of bioactive natural products with multicomponent synthesis. 3. Fused uracil-containing heterocycles as novel topoisomerase-targeting agents” (2011).

In experiment [1] the target is DNA topoisomerase 2-alpha (Homo sapiens) (UniProt P11388). As to the kind of experiment: Inhibition of human DNA topoisomerase 2-mediated decatenation of catenated kinetoplast DNA at 5 uM after 1 hr by agarose gel electrophoresis. The method, boiled down:
(§1)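 0.2 μg catenated kinetoplast DNA incubated 1 h at 37 °C with compound in 50 mM Tris-Cl pH 8.0, 150 mM NaCl, 10 mM MgCl2, 5 mM ATP, 0.5 mM DTT, 30 μg/mL BSA. Doxorubicin 5 μM as positive control. Stopped with SDS/proteinase K, 30 min at 37 °C. Run on 1% agarose (55 V, 2 h), stained with ethidium bromide.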

Experiment [2] relates to HeLa. As to the kind of experiment: Cytotoxicity against human HeLa cells after 72 hrs by MTT assay. It is filed as functional. The method in brief: (§2)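 Cells plated 24 h in 96-well plates at 10,000–40,000 cells/mL depending on line. U373 grown in MEM, other lines in RPMI, both with 5% heat-inactivated FCS. Cells exposed to compounds (or none, control) for 72 h. MTT reduction to formazan read at 570 nm against 630 nm reference. Sextuplicate per condition.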

Experiment [3] concerns Jurkat. Nature of the experiment: Cytotoxicity against human Jurkat cells after 72 hrs by MTT assay. The class given is functional. The method in brief:
as §2
(In general: Tetrazolium dyes change colour on reduction, which living cells bring about.)

Experiment [4] concerns MCF7. As to the kind of experiment: Cytotoxicity against human MCF7 cells after 72 hrs by MTT assay. The class given is functional. To be noted: MCF7, 72 h. The method, boiled down:
as §2

Experiment [5] relates to A549. Nature of the experiment: Cytotoxicity against human A549 cells after 72 hrs by MTT assay. To be noted: A549, 72 h. It is filed as functional. The method in brief: as §2
Experiment [6] has as its system LoVo. As to the kind of experiment: Cytotoxicity against human LoVo cells after 72 hrs by MTT assay. The class given is functional. The method in brief:
as §2

Experiment [7] is described as follows: Cytotoxicity against human U373 cells after 72 hrs by MTT assay. It is filed as functional, U-373MG ATCC. To be noted: U373 MG. The method in brief: as §2
The subject of experiment [8] is SK-MEL. Nature of the experiment: Cytotoxicity against human SK-MEL cells after 72 hrs by MTT assay. It is filed as functional. The method, boiled down: as §2
The test system of experiment [9] is PC-3. As to the kind of experiment: Cytotoxicity against human PC3 cells after 72 hrs by MTT assay. The class given is functional. To be noted: PC-3, 72 h. The method, boiled down:
as §2

In experiment [10] the test system is U-373MG ATCC. Nature of the experiment: Cytostatic activity against human U373 cells assessed as morphological changes after 72 hrs by phase contrast microscopy. The class given is functional, cell-based.
Experiment [11] deals with T1, DNA topoisomerase 1 (Homo sapiens) (UniProt P11387).
T1 sequence (whole entry): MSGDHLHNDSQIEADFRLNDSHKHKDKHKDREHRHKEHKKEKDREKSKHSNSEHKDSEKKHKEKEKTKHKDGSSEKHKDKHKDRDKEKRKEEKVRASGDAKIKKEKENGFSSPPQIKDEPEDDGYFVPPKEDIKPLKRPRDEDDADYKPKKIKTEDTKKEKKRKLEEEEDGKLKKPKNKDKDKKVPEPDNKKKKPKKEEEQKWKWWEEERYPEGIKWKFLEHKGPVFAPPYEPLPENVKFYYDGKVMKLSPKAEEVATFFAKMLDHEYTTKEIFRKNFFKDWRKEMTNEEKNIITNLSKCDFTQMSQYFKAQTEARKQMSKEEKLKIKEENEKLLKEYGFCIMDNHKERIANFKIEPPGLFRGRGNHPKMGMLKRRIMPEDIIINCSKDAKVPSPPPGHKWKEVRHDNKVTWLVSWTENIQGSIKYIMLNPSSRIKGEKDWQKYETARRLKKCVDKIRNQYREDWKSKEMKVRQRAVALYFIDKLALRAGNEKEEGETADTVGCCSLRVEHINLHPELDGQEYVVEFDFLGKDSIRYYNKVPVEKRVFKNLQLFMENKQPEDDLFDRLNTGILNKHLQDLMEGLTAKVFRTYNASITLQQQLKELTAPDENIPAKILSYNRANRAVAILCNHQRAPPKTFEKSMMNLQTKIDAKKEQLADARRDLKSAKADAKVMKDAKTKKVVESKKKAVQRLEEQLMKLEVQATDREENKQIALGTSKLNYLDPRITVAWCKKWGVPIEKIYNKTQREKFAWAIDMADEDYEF
As to the kind of experiment: Inhibition of human DNA topoisomerase 1-mediated relaxation of supercoiled pGEM1 plasmid DNA at 250 uM after 30 mins by agarose gel electrophoresis. The method, boiled down:
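Enzyme source: nuclear extract of MCF-7 cells (0.1 μL). 250 ng supercoiled pGEM1 plasmid incubated 30 min at 37 °C with compound (10–250 μM) in 10 mM Tris pH 7.9, 100 mM KCl, 10 mM MgCl2, 0.5 mM DTT, 0.5 mM EDTA, 0.03 mg/mL BSA. Camptothecin 100 μM as positive control. Stopped with SDS/proteinase K, 30 min at 37 °C. Run on 1% agarose, stained with ethidium bromide.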

Experiment [12] concerns the target T1, DNA topoisomerase 1 (Homo sapiens). Nature of the experiment: Effect on human DNA topoisomerase 1-mediated supercoiled pGEM1 plasmid DNA cleavage complex stabilization at up to 100 uM by agarose gel electrophoresis.
The target in experiment [13] is DNA topoisomerase 2-alpha (Homo sapiens) (UniProt P11388). Nature of the experiment: Inhibition of human DNA topoisomerase 2-mediated decatenation of catenated kinetoplast DNA at 1 uM after 1 hr by agarose gel electrophoresis. The method in brief: as §1
Chain of DNA topoisomerase 2-alpha (Homo sapiens) (P11388 whole entry): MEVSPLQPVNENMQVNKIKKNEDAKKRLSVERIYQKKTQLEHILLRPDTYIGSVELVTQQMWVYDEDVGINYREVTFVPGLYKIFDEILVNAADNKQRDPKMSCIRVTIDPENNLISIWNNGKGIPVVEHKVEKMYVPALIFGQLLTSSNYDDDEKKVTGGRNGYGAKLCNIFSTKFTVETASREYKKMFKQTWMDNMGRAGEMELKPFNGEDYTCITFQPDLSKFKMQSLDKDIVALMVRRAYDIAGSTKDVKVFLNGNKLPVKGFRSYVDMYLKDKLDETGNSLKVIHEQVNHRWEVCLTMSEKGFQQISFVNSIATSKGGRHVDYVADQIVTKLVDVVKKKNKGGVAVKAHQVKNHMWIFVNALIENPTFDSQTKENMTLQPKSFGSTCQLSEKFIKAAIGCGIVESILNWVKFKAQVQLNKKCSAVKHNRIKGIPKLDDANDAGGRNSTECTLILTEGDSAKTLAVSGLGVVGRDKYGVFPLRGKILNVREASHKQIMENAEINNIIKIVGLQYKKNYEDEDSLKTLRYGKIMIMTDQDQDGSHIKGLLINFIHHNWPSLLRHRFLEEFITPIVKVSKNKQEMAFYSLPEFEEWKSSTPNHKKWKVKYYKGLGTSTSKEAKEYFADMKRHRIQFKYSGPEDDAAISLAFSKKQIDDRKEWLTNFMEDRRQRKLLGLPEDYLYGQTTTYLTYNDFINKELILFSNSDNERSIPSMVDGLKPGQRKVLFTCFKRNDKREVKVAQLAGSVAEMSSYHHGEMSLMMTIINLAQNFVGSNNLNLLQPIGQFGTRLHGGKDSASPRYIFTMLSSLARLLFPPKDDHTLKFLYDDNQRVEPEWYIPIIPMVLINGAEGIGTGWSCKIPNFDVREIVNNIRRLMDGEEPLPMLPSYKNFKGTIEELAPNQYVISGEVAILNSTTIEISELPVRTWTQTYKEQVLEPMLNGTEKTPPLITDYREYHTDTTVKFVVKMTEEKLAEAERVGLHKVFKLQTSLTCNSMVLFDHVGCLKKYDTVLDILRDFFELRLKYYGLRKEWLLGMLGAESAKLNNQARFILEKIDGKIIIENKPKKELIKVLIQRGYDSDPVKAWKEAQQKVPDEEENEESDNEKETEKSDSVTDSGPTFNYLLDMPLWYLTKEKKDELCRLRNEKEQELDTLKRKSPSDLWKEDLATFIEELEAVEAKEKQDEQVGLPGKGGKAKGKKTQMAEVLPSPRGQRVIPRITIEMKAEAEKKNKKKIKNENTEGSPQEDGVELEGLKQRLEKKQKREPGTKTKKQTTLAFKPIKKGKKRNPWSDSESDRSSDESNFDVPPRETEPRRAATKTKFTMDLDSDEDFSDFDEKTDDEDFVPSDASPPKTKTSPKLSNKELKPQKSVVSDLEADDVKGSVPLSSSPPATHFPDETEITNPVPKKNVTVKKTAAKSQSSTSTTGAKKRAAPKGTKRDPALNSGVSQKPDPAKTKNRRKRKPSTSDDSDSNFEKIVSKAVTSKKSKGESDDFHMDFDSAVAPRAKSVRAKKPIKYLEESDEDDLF

`COc1cccc2c1C(=O)c1c(O)c3c(c(O)c1C2=O)C[C@@](O)(C(=O)CO)C[C@@H]3O[C@H]1C[C@H](N)[C@H](O)[C@H](C)O1`: in [1], the inhibition result is “Active”.

Take `CSc1ccc(C2C3=C(Nc4[nH]c(=O)[nH]c(=O)c42)c2ccccc2C3=O)cc1` (configuration not stated): the GI50 in experiment [2] was 370 nM; in experiment [3] it was 190 nM; in [4] it was 360 nM; in experiment [5] it was 470 nM; in experiment [6], 490 nM; in [7] it was 100 nM. Besides, the results for the GI50 in experiment [8] and in experiment [9] were 1800 nM and 400 nM, respectively. Further, the result in [10] was Active. In experiment [11], the inhibition entry is “Active”. For the same molecule, in [12], the outcome was inactive.

For the molecule `Cc1ccc(C2C3=C(Nc4[nH]c(=O)[nH]c(=O)c42)c2ccccc2C3=O)cc1C` (configuration not stated), the GI50 in [2] was 780 nM; in experiment [3], 190 nM; in experiment [4] it was 340 nM; in experiment [5], 290 nM; in [6] it was 490 nM; in [7], 430 nM. Also, the concentration for 50% growth inhibition (GI50) in [8] is 960 nM; in experiment [9] it was 4200 nM. Moreover, the outcome in experiment [10] was Active. The result in experiment [12] was inactive.

`CSc1ccc(-c2c3c(nc4[nH]c(=O)[nH]c(=O)c24)-c2ccccc2C3=O)cc1`: the GI50 in [2] amounted to 170 nM; in [3] it was 50 nM; in experiment [4], 450 nM; in experiment [5], 610 nM; in experiment [6] it was 290 nM; in experiment [7], 100 nM. Besides, the figures for the GI50 in experiment [8] and in [9] were 230 nM and 190 nM, respectively. Also, the outcome in experiment [10] was Active. In addition, the inhibition entry in experiment [11], in experiment [13] and in experiment [1] was “Active” throughout. The result in experiment [12] was inactive.

For the molecule `Cc1ccc(-c2c3c(nc4[nH]c(=O)[nH]c(=O)c24)-c2ccccc2C3=O)cc1C`, the GI50 in experiment [2] is 190 nM; in experiment [3] it was 170 nM; in experiment [4], 190 nM; in [5], 140 nM; in [6], 330 nM; in experiment [7], 500 nM. In addition, the GI50 in experiment [8] was found to be 450 nM; in experiment [9], 480 nM. Moreover, in experiment [10], the outcome was Active. Also, in [12], the result was inactive. Also, the inhibition entry in experiment [13] and in experiment [1] was “Active” throughout.
